Results taken from ChEMBL document CHEMBL2396529, “Synthesis and anticancer mechanism investigation of dual Hsp27 and tubulin inhibitors” (J Med Chem, 2013).
pIC50: −log10 of the molar value. Calls of active or inactive are those of the source. The rule behind the calls is not given here.

Tests used:
SK-BR-3 [1] = assay: Cell cycle arrest in human SKBR3 cells assessed as accumulation at G2/M phase at 1 nM after 24 hrs by propidium iodide staining-based FACS flow cytometric analysis (reference value: 10.77%); format: functional
Bos taurus [2] = species on record: Bos taurus; assay: Inhibition of bovine brain tubulin polymerization at 1 uM after 15 mins by spectrophotometric analysis relative to control in presence of GTP
SK-BR-3 [3] = assay: Effect on HSP70 protein level human SKBR3 cells at 5 to 15 nM after 24 hrs by Western blotting analysis; format: functional, cell-based
SK-BR-3 [4] = assay: Cell cycle arrest in human SKBR3 cells assessed as accumulation at subG1 phase at 50 nM after 24 hrs by propidium iodide staining-based FACS flow cytometric analysis (reference value: 3.23%); format: functional
SK-BR-3 [5] = assay: Cell cycle arrest in human SKBR3 cells assessed as accumulation at S phase at […] after 24 hrs by propidium iodide staining-based FACS flow cytometric analysis (reference value: 16.34%); format: functional
[6] = target: Heat shock protein beta-1 (Homo sapiens) (UniProt P04792); assay: Inhibition of HSP27 (unknown origin) assessed as increase in DTT-induced insulin B chain aggregation at 10 uM incubated for 5 mins prior to DTT-treatment measured after 30 mins by spectrophotometric analysis relative to control
Sequence of Heat shock protein beta-1 (Homo sapiens) (P04792 whole entry): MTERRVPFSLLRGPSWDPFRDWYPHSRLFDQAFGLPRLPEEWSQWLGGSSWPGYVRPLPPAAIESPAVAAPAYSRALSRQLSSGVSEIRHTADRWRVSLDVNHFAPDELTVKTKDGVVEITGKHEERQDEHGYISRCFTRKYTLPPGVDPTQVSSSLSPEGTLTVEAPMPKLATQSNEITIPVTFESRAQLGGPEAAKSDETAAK

SK-BR-3 [7] = assay: Cell cycle arrest in human SKBR3 cells assessed as accumulation at G1 phase at […] after 24 hrs by propidium iodide staining-based FACS flow cytometric analysis (reference value: 69.63%); format: functional
SK-BR-3 [8] = assay: Cell cycle arrest in human SKBR3 cells assessed as accumulation at G2/M phase at 5 nM after 24 hrs by propidium iodide staining-based FACS flow cytometric analysis (reference value: 10.77%); format: functional
SK-BR-3 [9] = assay: Cell cycle arrest in human SKBR3 cells assessed as accumulation at subG1 phase at 5 nM after 24 hrs by propidium iodide staining-based FACS flow cytometric analysis (reference value: 3.23%); format: functional
SK-BR-3 [10] = assay: Cell cycle arrest in human SKBR3 cells assessed as accumulation at G2/M phase at […] after 24 hrs by propidium iodide staining-based FACS flow cytometric analysis (reference value: 10.77%); format: functional
SK-BR-3 [11] = assay: Cell cycle arrest in human SKBR3 cells assessed as accumulation at S phase at 1 nM after 24 hrs by propidium iodide staining-based FACS flow cytometric analysis (reference value: 16.34%); format: functional
SK-BR-3 [12] = assay: Cell cycle arrest in human SKBR3 cells assessed as accumulation at S phase at 5 nM after 24 hrs by propidium iodide staining-based FACS flow cytometric analysis (reference value: 16.34%); format: functional
SK-BR-3 [13] = assay: Cell cycle arrest in human SKBR3 cells assessed as accumulation at G1 phase at 5 nM after 24 hrs by propidium iodide staining-based FACS flow cytometric analysis (reference value: 69.63%); format: functional
SK-BR-3 [14] = assay: Cell cycle arrest in human SKBR3 cells assessed as accumulation at G1 phase at 50 nM after 24 hrs by propidium iodide staining-based FACS flow cytometric analysis (reference value: 69.63%); format: functional
SK-BR-3 [15] = assay: Antiproliferative activity against human SKBR3 cells after 48 hrs by MTT assay; format: functional, cell-based; details: SK-BR-3, 48 h
Procedure, shortened: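 MTT assay on SKBR-3 cells (RPMI 1640, 10% heat-inactivated FBS, 37 °C, 5% CO2), seeded 24 h before dosing, then exposed 48 h to a concentration series in DMSO (final ≤0.1%) with vehicle-matched controls. Afterwards 0.5 mg/mL MTT for 2 h, formazan dissolved in DMSO, A570 read, six replicates. IC50 from nonlinear regression.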

SK-BR-3 [16] = assay: Effect on total HSP27 protein level human SKBR3 cells at 5 to 15 nM after 24 hrs by Western blotting analysis; format: functional, cell-based
SK-BR-3 [17] = assay: Cell cycle arrest in human SKBR3 cells assessed as accumulation at S phase at 50 nM after 24 hrs by propidium iodide staining-based FACS flow cytometric analysis (reference value: 16.34%); format: functional
SK-BR-3 [18] = assay: Cell cycle arrest in human SKBR3 cells assessed as accumulation at G2/M phase at 50 nM after 24 hrs by propidium iodide staining-based FACS flow cytometric analysis (reference value: 10.77%); format: functional
SK-BR-3 [19] = assay: Cell cycle arrest in human SKBR3 cells assessed as accumulation at subG1 phase at 1 nM after 24 hrs by propidium iodide staining-based FACS flow cytometric analysis (reference value: 3.23%); format: functional
SK-BR-3 [20] = assay: Induction of apoptosis in human SKBR3 cells assessed as increase in cleaved PARP protein level at 5 to 15 nM after 24 hrs by Western blotting analysis; format: functional, cell-based
Procedure, shortened: (§1)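 SKBR-3 cells treated 24 h with 5, 10 and 15 nM against DMSO. Lysates (60 μg protein) resolved on 10% SDS-PAGE, transferred to PVDF, blocked in 5% milk/PBST and immunoblotted for cleaved caspase 3 and cleaved PARP with an HRP secondary.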

Bos taurus [21] = species on record: Bos taurus; assay: Inhibition of bovine brain tubulin polymerization after 20 mins by spectrophotometric analysis in presence of GTP
SK-BR-3 [22] = assay: Effect on HER2 protein level human SKBR3 cells at 5 to 15 nM after 24 hrs by Western blotting analysis; format: functional, cell-based
SK-BR-3 [23] = assay: Effect on EIF4E protein level human SKBR3 cells at 5 to 15 nM after 24 hrs by Western blotting analysis; format: functional, cell-based
SK-BR-3 [24] = assay: Induction of apoptosis in human SKBR3 cells assessed as increase in cleaved caspase-3 protein level at 5 to 15 nM after 24 hrs by Western blotting analysis; format: functional, cell-based; procedure, shortened: as §1
SK-BR-3 [25] = assay: Cell cycle arrest in human SKBR3 cells assessed as accumulation at G1 phase at 1 nM after 24 hrs by propidium iodide staining-based FACS flow cytometric analysis (reference value: 69.63%); format: functional
SK-BR-3 [26] = assay: Induction of HSP27 phosphorylation in human SKBR3 cells at 5 to 15 nM after 24 hrs by Western blotting analysis; format: functional, cell-based
Procedure, shortened: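 SKBR-3 cells exposed to 5, 10 and 15 nM for 24 h against DMSO, then lysed, sonicated and spun at 12000g for 10 min. 30 μg protein run on 10% SDS-PAGE and transferred to PVDF. Blocked with 5% milk in PBST, probed with specific primary antibodies and an HRP secondary. pHsp27 bands quantified and normalised to β-actin.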

SK-BR-3 [27] = assay: Cell cycle arrest in human SKBR3 cells assessed as accumulation at subG1 phase at […] after 24 hrs by propidium iodide staining-based FACS flow cytometric analysis (reference value: 3.23%); format: functional
SK-BR-3 [28] = assay: Effect on STAT3 protein level human SKBR3 cells at 5 to 15 nM after 24 hrs by Western blotting analysis; format: functional, cell-based

inhibition (Bos taurus [2]): 64% | inhibition [6]: 27% | pIC50 (SK-BR-3 [15]): 8.92 | inhibition (Bos taurus [21]): Dose-dependent effect
SMILES: COc1ccc(OC)c(COc2cc(NC(=O)c3ccc(I)cc3)ccc2N(C)S(C)(=O)=O)c1
Activity (SK-BR-3 [1]): 9.24% | Activity (SK-BR-3 [3]): inactive | Activity (SK-BR-3 [4]): 32.88% | Activity (SK-BR-3 [5]): 9.49% | Activity (SK-BR-3 [7]): 60.08% | Activity (SK-BR-3 [8]): 13.76% | Activity (SK-BR-3 [9]): 24.27% | Activity (SK-BR-3 [10]): 8.1% | Activity (SK-BR-3 [11]): 8.45% | Activity (SK-BR-3 [12]): 9.51% | Activity (SK-BR-3 [13]): 51.84% | Activity (SK-BR-3 [14]): 31.22% | Activity (SK-BR-3 [16]): inactive | Activity (SK-BR-3 [17]): 11.39% | Activity (SK-BR-3 [18]): 24.32% | Activity (SK-BR-3 [19]): 14.73% | Activity (SK-BR-3 [20]): Active | Activity (SK-BR-3 [22]): inactive | Activity (SK-BR-3 [23]): inactive | Activity (SK-BR-3 [24]): Active | Activity (SK-BR-3 [25]): 66.68% | Activity (SK-BR-3 [26]): Active | Activity (SK-BR-3 [27]): 22.02% | Activity (SK-BR-3 [28]): inactive
